Experimental data as given in ChEMBL document CHEMBL4837232, “Synthesis, in vitro antiprotozoal activity, molecular docking and molecular dynamics studies of some new monocationic guanidinobenzimidazoles” (Eur J Med Chem, 2021).
Values after ≈ are worked out from the molar mass of the structure shown.

Assays:
Trypanosoma cruzi = test: Antitrypanosomal activity against Trypanosoma cruzi Tulahuen C4 strain amastigotes infected in rat L6 cells measured after 96 hrs by inverted microscopy analysis; assay type: functional, organism-based; conditions: Tulahuen C4, L6, 96 h
Leishmania donovani = test: Antileishmanial activity against Leishmania donovani MHOM/ET/67/L82 amastigotes measured after 70 hrs by resazurin dye based fluorometric analysis; assay type: functional, organism-based; conditions: MHOM/ET/67/L82, 70 h
L6 = test: Cytotoxicity against rat L6 cells assessed as reduction in cell viability incubated for 70 hrs by resazurin dye based fluorescence assay; conditions: L6, 70 h
Procedure, shortened: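 Uses cultured L-6 rat skeletal myoblasts with an Alamar Blue viability read-out, run per an earlier protocol. The IC50 is the mean of at least two independent experiments, with individual values within a factor of two.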

[1] = test system: Trypanosoma brucei rhodesiense; test: Antitrypanosomal activity against bloodstream form of Trypanosoma brucei rhodesiense STIB900 incubated for 70 hrs by resazurin dye-based fluorometric analysis; assay type: functional, organism-based; conditions: STIB900, 70 h
Plasmodium falciparum = test: Antiplasmodial activity against bloodstream form of Plasmodium falciparum NF54 […] assessed as reduction in [3H]-hypoxanthine incorporation pretreated for 48 hrs followed by [3H]-hypoxanthine addition measured after 24 hrs by liquid scintillation counting method; assay type: functional, organism-based
[2] = Selectivity index, ratio of IC50 for cytotoxicity against rat L6 cells to IC50 for antitrypanosomal activity against Trypanosoma cruzi Tulahuen C4 strain amastigotes infected in rat L6 cell; assay type: toxicity, cell-based; conditions: read-out: Ratio IC50
Procedure, shortened: (§1)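 Each index is the L6-cell IC50 divided by the IC50 for the given parasite. Each IC50 is the mean of at least two independent experiments, agreeing within a factor of two.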

[3] = Selectivity index, ratio of IC50 for cytotoxicity against rat L6 cells to IC50 for antitrypanosomal activity against bloodstream form of Trypanosoma brucei rhodesiense STIB900; assay type: toxicity, cell-based; conditions: read-out: Ratio IC50; procedure, shortened: as §1
[4] = Selectivity index, ratio of IC50 for cytotoxicity against rat L6 cells to IC50 for antiplasmodial activity against bloodstream form of Plasmodium falciparum NF54; assay type: toxicity, cell-based; conditions: read-out: Ratio IC50; procedure, shortened: as §1
[5] = Selectivity index, ratio of IC50 for cytotoxicity against rat L6 cells to IC50 for antileishmanial activity against Leishmania donovani MHOM/ET/67/L82 amastigotes; assay type: toxicity, cell-based; conditions: read-out: Ratio IC50; procedure, shortened: as §1

SMILES | IC50 (Trypanosoma cruzi) [µg/mL] | IC50 (Leishmania donovani) [µg/mL] | IC50 (L6) [µg/mL] | IC50 [1] [µg/mL] | IC50 (Plasmodium falciparum) [µg/mL] | selectivity ratio [2] | selectivity ratio [3] | selectivity ratio [4] | selectivity ratio [5]
N=C(N)Nc1ccc2[nH]c(-c3cc(-c4ccc(Cl)cc4)on3)nc2c1 | 21.7 (≈ 61.5 µM) | 7.7 (≈ 21.8 µM) | 46.8 (≈ 133 µM) | 5.62 (≈ 15.9 µM) | 1.14 (≈ 3.23 µM) |  |  |  | 
N=C(N)Nc1ccc2[nH]c(-c3ccc4c(c3)Cc3ccccc3-4)nc2c1 | 34.3 (≈ 101 µM) | 40.3 (≈ 119 µM) | 43.6 (≈ 128 µM) | 6.03 (≈ 17.8 µM) | 0.168 (≈ 0.495 µM) |  |  |  | 
COc1ccc(Oc2ccc(-c3nc4cc(NC(=N)N)ccc4[nH]3)cc2)cc1OC | 58.6 (≈ 145 µM) | 58 (≈ 144 µM) | > 100 | 12.5 (≈ 31 µM) | 0.052 (≈ 0.129 µM) | > 2 | > 8 | > 1920 | > 2
N=C(N)Nc1ccc2[nH]c(-c3ccc(-c4ccccc4)s3)nc2c1 | 36.5 (≈ 109 µM) | 44 (≈ 132 µM) | 48.4 (≈ 145 µM) | 16 (≈ 48 µM) | 0.279 (≈ 0.837 µM) |  |  |  | 
Cc1ncsc1-c1nc2cc(NC(=N)N)ccc2[nH]1 | 64 (≈ 235 µM) | 46.8 (≈ 172 µM) | 93 (≈ 341 µM) | 17.3 (≈ 63.5 µM) | 3.03 (≈ 11.1 µM) |  |  |  | 
N=C(N)Nc1ccc2[nH]c(-c3ccccc3)nc2c1 | 61.2 (≈ 244 µM) | > 100 | > 100 | 11.6 (≈ 46.2 µM) | 4.07 (≈ 16.2 µM) |  |  |  | 
N=C(N)Nc1ccc2[nH]c(-c3cccc4cnccc34)nc2c1 | 8.57 (≈ 28.3 µM) | 46.3 (≈ 153 µM) | 44.6 (≈ 148 µM) | 3.8 (≈ 12.6 µM) | 2.72 (≈ 9 µM) |  |  |  | 
N=C(N)Nc1ccc2[nH]c(-c3ccc(C(=O)O)cc3)nc2c1 | 59.1 (≈ 200 µM) | > 100 | > 100 | 72.1 (≈ 244 µM) | 37.2 (≈ 126 µM) |  |  |  | 
N=C(N)Nc1ccc2[nH]c(-c3csc4ccccc34)nc2c1 | 53.1 (≈ 173 µM) | 58.6 (≈ 191 µM) | 40 (≈ 130 µM) | 12.1 (≈ 39.4 µM) | 0.57 (≈ 1.85 µM) |  |  |  | 
N=C(N)Nc1ccc2[nH]c(-c3ccc(Oc4ccccc4)cc3)nc2c1 | 49.5 (≈ 144 µM) | > 100 | 51.6 (≈ 150 µM) | 16.1 (≈ 46.9 µM) | 1.87 (≈ 5.45 µM) |  |  |  | 
N=C(N)Nc1ccc2[nH]c(-c3ccc(Cl)cc3)nc2c1 | 90.5 (≈ 317 µM) | 64.5 (≈ 226 µM) | 71.1 (≈ 249 µM) | 29.5 (≈ 103 µM) | 1.89 (≈ 6.61 µM) |  |  |  | 
N=C(N)Nc1ccc2[nH]c(-c3ccc(-c4ccccc4)cc3)nc2c1 | 54.3 (≈ 166 µM) | 52.5 (≈ 161 µM) | 46.2 (≈ 141 µM) | 21.5 (≈ 65.7 µM) | 0.018 (≈ 0.055 µM) | 0.8 | 2 | 2360 | 0.8
N=C(N)Nc1ccc2[nH]c(-c3ccc(OCc4ccccc4)cc3)nc2c1 | 38 (≈ 106 µM) | > 100 | 43.2 (≈ 121 µM) | 13.6 (≈ 38.1 µM) | 0.226 (≈ 0.632 µM) |  |  |  | 
Cc1ccc(-c2nc3cc(NC(=N)N)ccc3[nH]2)c(C)c1 | > 100 | > 100 | 97.8 (≈ 350 µM) | 40.8 (≈ 146 µM) | 6.26 (≈ 22.4 µM) |  |  |  | 
COc1ccc(-c2nc3cc(NC(=N)N)ccc3[nH]2)cc1OC | > 100 | 97.8 (≈ 314 µM) | 78 (≈ 251 µM) | 23.8 (≈ 76.4 µM) | 0.153 (≈ 0.491 µM) |  |  |  | 
N=C(N)Nc1ccc2[nH]c(-c3ccc4c(c3)OCCO4)nc2c1 | 75.1 (≈ 243 µM) | 56.2 (≈ 182 µM) | 73.5 (≈ 238 µM) | 10.1 (≈ 32.7 µM) | 0.82 (≈ 2.65 µM) |  |  |  | 
N=C(N)Nc1ccc2[nH]c(-c3cccc4ccccc34)nc2c1 | 63.6 (≈ 211 µM) | > 100 | 48.9 (≈ 162 µM) | 11.8 (≈ 39.2 µM) | 1.41 (≈ 4.68 µM) |  |  |  | 
N#Cc1ccc(-c2nc3cc(NC(=N)N)ccc3[nH]2)cc1 | 89.5 (≈ 324 µM) | > 100 | > 100 | 18.2 (≈ 65.9 µM) | 1.17 (≈ 4.23 µM) |  |  |  | 
N=C(N)Nc1ccc2[nH]c(-c3ccc(F)c(F)c3)nc2c1 | 67 (≈ 233 µM) | > 100 | > 100 | 6.04 (≈ 21 µM) | 2.67 (≈ 9.29 µM) |  |  |  | 
N=C(N)Nc1ccc2[nH]c(-c3ccc(-c4cccs4)s3)nc2c1 | 46.1 (≈ 136 µM) | 37.7 (≈ 111 µM) | 49.9 (≈ 147 µM) | 11.8 (≈ 34.8 µM) | 0.19 (≈ 0.56 µM) |  |  |  | 
